From PubChem BioAssay
Activity calls are given as the source filed them.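 How the source made its calls, unless noted: active means fluorescence slope after compound addition differing from the mean of all tested samples at 99.7% confidence, mostly higher but some lower; inactive means the rest.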

Key:
[1] = inhibitors of TNFa-induced NFkB p65 translocation, primary screen, imaging, HUVEC, MLSMR starter and 10KST1 sets (AID 438;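 active means inhibition above 20% together with a positive visual image hit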;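 further: compound added about 3h40 before a 20 min TNFalpha stimulation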;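 on inhibition: signal is the nuclear over cytoplasmic p65 intensity ratio per well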); conditions: HUVEC TNFa-induced p65 nuclear translocation; cell count: measured here: nuclei count (cytotoxicity indicator), at 2.08 µM; inhibition: at 2 µM, stronger effect = higher value, 0% TNFa-plus-vehicle, 100% no-TNFa wells
[2] = inhibitors of E-selectin induction by TNFa, primary screen, imaging, HUVEC, immunofluorescence, MLSMR starter and 10KST1 sets (AID 487;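 active means visually confirmed hit in the image check and inhibition above 20%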;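 on inhibition: signal is fraction of cell area covered by stained E-selectin grains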;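 on nuclei count: 100% = median nuclei count of all wells on the same plate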); conditions: HUVEC TNFalpha-induced E-selectin immunofluorescence imaging, at 2 µM; inhibition: stronger effect = higher value; nuclei count: measured here: cell number, toxicity
[3] = DUSP6 inhibitors restoring Erk phosphorylation by chemical complementation, primary imaging in DUSP6-transfected HeLa (AID 609;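 active means compounds giving at least 50% inhibition in the cell-based MKP-3 phosphatase rescue imaging test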;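 on inhibition: phospho-Erk level distribution per well compared with pooled transfected vehicle control wells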); conditions: HeLa MKP-3 transfected, phospho-Erk imaging KS statistic, at 10 µM, cells stimulated with TPA for 15 min
[4] = biological target: Dual specificity protein phosphatase 6 (Homo sapiens) (UniProt Q16828); assay: as above; conditions: HeLa MKP-3 transfected, phospho-Erk imaging KS statistic; at 10 µM; stronger effect = higher value; cells stimulated with TPA for 15 min
[5] = biological target: Voltage-gated potassium channel subunit beta-2 (Rattus norvegicus) (UniProt P62483); assay: KvBeta enzyme negative modulators, primary screen, biochemical, NADPH fluorescence (AID 622;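 active means fluorescence slope higher than the sample average by over 3 SD, cut at about -0.22 in these data, passing the limit was not always enough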;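 further: slope of raw intensity against log time taken from 70 to 1610 s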); conditions: recombinant KvBeta, 4-cyanobenzaldehyde reduction, at 10 µM, stronger effect = higher value
[6] = biological target: Voltage-gated potassium channel subunit beta-2 (Rattus norvegicus) (UniProt P62483); assay: KvBeta positive modulators, primary screen, biochemical, NADPH fluorescence (AID 623;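 active means NADPH fluorescence slope more negative than the mean of all samples by about 3 SD, 99.7% confidence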;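 further: fluorescence intensity change per second fitted from 20 to 320 s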); conditions: Recombinant KvBeta, NADPH fluorescence decrease slope, 10 min; at 10 µM; stronger effect = lower value
[7] = biological target: Muscarinic acetylcholine receptor M4 (Homo sapiens) (UniProt P08173); assay: compounds altering M4/GIRK thallium flux, either direction, primary screen, M4 allosteric agonist project, cell-based, HEK293 M4/GIRK, BTC-AM (AID 625); conditions: at 10 µM, actives lie on both sides;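 further: thallium influx through GIRK channels coupled to M4 in HEK293 cells with BTC-AM dye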
Summary of the method: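 System: HEK293 cells with M4 receptor and GIRK channels | Incubation: Cells overnight at 37 °C, BTC-AM loading 1 h, reads 2 min total | Technique: Kinetic BTC-AM fluorescence sampled at 1 Hz, 10 s pre-addition baseline | Measure: Post-addition slope, 15–24 s, of baseline-normalized fluorescence | Control set: Carbachol positive, DMSO negative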

[8] = inhibitors of larval lipid processing in zebrafish, primary screen, whole organism, PED6 fluorescence, gall bladder and intestine (AID 686;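 active means a full or partial loss of lipid-probe fluorescence in the fish gall bladder, intestine or both, judged by eye; inactive means no fluorescence loss, or compound toxic to the fish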;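 further: larvae 5 to 7 days old with five fish per well; signal comes from phospholipase A2 cleavage of quenched PED6 carried via bile; overnight exposure to compound and PED6 before scoring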); conditions: Zebrafish larvae PED6 lipid processing, fluorescence scoring; screened at 20 µM (by protocol)
Summary of the method: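 Test system – live zebrafish larvae aged 5-7 days, whole organism · Buffer or medium – E3 fish medium · Reagent – quenched phospholipase substrate PED6, 100 nM final, ingested by larvae · Doses – 20 µM single dose · Incubation – overnight compound and PED6 incubation · Technique – visual fluorescence microscopy scoring of gall bladder, gut · Read-out basis – visual per-well fluorescence inhibition score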

[9] = inhibitors of Chlamydomonas gravitaxis, primary screen, whole organism, Chlamydomonas reinhardtii, WT vs cilia-less mutant, absorbance, 96-well (AID 463189;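 active means inhibition at or above 50% relative to wild type and mutant plate controls; inactive means inhibition below 50%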;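 further: 0% = wild type cc124 cells in DMSO and 100% = ciliumless bld1 mutant cells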); conditions: OD600 absorbance, 2 days, at 10 µM, stronger effect = higher value
[10] = measured here: cell density z-score
[11] = measured here: nuclear c-Myc green intensity z-score
[12] = measured here: nuclear pErk red intensity z-score, stronger effect = higher value

Sequence of Voltage-gated potassium channel subunit beta-2 (Rattus norvegicus) (P62483 whole entry, looked up): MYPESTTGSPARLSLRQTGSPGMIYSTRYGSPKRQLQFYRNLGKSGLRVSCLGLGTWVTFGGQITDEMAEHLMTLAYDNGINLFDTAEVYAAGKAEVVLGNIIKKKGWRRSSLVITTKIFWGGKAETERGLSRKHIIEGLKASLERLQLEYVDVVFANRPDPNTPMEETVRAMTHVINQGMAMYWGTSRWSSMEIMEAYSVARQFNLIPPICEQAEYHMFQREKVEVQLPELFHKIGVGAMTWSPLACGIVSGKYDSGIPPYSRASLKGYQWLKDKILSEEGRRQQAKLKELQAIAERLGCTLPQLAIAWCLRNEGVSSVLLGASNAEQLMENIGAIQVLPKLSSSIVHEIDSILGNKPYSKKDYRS
Sequence of Muscarinic acetylcholine receptor M4 (Homo sapiens) (P08173 whole entry, looked up): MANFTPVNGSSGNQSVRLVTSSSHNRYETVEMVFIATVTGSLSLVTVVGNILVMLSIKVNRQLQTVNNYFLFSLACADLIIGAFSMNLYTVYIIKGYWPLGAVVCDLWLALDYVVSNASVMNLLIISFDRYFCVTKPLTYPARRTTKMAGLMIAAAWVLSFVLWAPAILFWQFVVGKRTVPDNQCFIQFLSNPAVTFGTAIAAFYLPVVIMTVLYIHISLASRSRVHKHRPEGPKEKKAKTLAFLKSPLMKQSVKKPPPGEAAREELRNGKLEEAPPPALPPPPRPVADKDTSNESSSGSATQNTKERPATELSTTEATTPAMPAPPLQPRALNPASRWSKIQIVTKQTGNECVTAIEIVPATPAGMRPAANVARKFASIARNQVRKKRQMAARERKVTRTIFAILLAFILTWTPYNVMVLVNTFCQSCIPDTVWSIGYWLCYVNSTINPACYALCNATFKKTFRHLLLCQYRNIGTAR
Sequence of Dual specificity protein phosphatase 6 (Homo sapiens) (Q16828 whole entry, looked up): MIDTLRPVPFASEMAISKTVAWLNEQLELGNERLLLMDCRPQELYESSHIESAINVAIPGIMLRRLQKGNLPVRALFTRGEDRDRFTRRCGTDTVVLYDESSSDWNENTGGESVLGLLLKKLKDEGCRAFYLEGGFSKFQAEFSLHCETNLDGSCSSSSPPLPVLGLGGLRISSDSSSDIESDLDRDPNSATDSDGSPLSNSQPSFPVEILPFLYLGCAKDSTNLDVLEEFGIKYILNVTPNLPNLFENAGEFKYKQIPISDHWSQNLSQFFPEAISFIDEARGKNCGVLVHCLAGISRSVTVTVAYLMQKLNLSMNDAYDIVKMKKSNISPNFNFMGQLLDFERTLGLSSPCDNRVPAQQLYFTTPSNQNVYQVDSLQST

Row | Compound | cell count [1] | inhibition [1] | inhibition [2] | nuclei count [2] [%] | z-score [3, 10] | z-score [3, 11] | z-score [3, 12] | inhibition [4] | fluorescence slope [5] | NADPH fluorescence slope [6] | fluorescence slope [7] | outcome [8] | inhibition [9]
1 | COC(=O)c1cc(Br)c(=O)n(-c2cc(C)on2)c1 | 650 | -3.9% (inactive) | 23.3% (inactive) | 115 | -0.164 | -1.68 | 0.836 | -2.91% (inactive) | -0.438 (inactive) | -1.4e-05 (inactive) | 0.00456 (inactive) | inactive | 8.55% (inactive)
2 | Cc1ccc(-n2ncc3c(N4CCC(C(N)=O)CC4)ncnc32)c(C)c1 | 525 | -15.6% (inactive) | -31.1% (inactive) | 113 | -0.735 | 0.453 | -0.332 | 7.42% (inactive) | -0.391 (inactive) | -3.9e-05 (inactive) | 0.0065 (inactive) | inactive | 42.2% (inactive)
3 | O=c1c2c3c(sc2nc2n1CCCS2)CCCC3 | 612 | -6.1% (inactive) | -125% (inactive) | 162 | -0.979 | -0.423 | 0.7 | -7.67% (inactive) | -0.477 (inactive) | -9.8e-05 (inactive) | 0.00442 (inactive) | inactive | 73.3% (active)
4 | CCc1cc(=O)oc2cc(C)c(CN3CCCC3)c(O)c12 | 666 | -6.3% (inactive) | 27.1% (inactive) | 158 | -0.426 | -0.164 | -0.144 | -2.29% (inactive) | -0.444 (inactive) | -0.000155 (inactive) | 0.00438 (inactive) | inactive | 3.29% (inactive)
5 | CCC(=O)Nc1cccc(-c2nnc(SCC(=O)NCc3ccco3)n2C)c1 | 615 | -0.2% (inactive) | 47.2% (inactive) | 92.3 | 1.47 | -0.507 | -1.13 | 18.4% (inactive) | -0.51 (inactive) | -4e-05 (inactive) | 0.00589 (inactive) | inactive | -16.4% (inactive)
6 | CCCCn1c(=O)n(C)c(=O)c2c3c(sc21)COC(C)(C)C3 | 589 | -5.2% (inactive) | -64.5% (inactive) | 144 | -0.346 | -0.449 | -0.806 | 1.63% (inactive) | -0.447 (inactive) | -1.3e-06 (inactive) | 0.00382 (inactive) | inactive | 43.8% (inactive)
7 | Cn1ncc(N=Cc2ccccc2O)c1C(=O)N1CCOCC1 | 723 | 6.6% (inactive) | -60.6% (inactive) | 172 | -0.778 | -0.56 | 0.451 | 7.93% (inactive) | -0.486 (inactive) | -9.6e-05 (inactive) | 0.00481 (inactive) | inactive | 32.2% (inactive)
8 | CCN(CC)CCNc1ncnc2c1[nH]c1ccc(OC)cc12 | 595 | -7.6% (inactive) | -67.9% (inactive) | 150 | 1.23 | -0.0798 | -1.12 | 3.42% (inactive) | -0.236 (inactive) | 1.1e-06 (inactive) | 0.00672 (inactive) | inactive | 6% (inactive)
9 | COCCCn1c(C)nc2c(c1=O)c1nc3ccccc3nc1n2CCc1ccccc1 | 709 | 4.3% (inactive) | 18.7% (inactive) | 162 | -0.739 | -0.364 | -0.291 | -9.53% (inactive) | -0.341 (inactive) | -5.1e-05 (inactive) | 0.00467 (inactive) | inactive | 8.3% (inactive)
10 | CCN(CC)CCN1C(=O)C(O)=C(C(=O)c2cc3ccccc3o2)C1c1cccnc1 (stereo unspecified) | 423 | -6.8% (inactive) | 14.8% (inactive) | 163 | -0.472 | -0.722 | -0.061 | 3.56% (inactive) | -0.431 (inactive) | -0.000135 (inactive) | 0.00445 (inactive) | inactive | -8.96% (inactive)
11 | CC(NC(=O)NCc1cccnc1)(C(F)(F)F)C(F)(F)F | 708 | -13.6% (inactive) | -45% (inactive) | 138 | -0.926 | 1.23 | 1.47 | -2.09% (inactive) | -0.446 (inactive) | -4.7e-05 (inactive) | 0.00505 (inactive) | inactive | 10.1% (inactive)
12 | Cc1ccc(-c2n[nH]c(=O)c3ccccc23)cc1S(=O)(=O)NCCN1CCOCC1 | 449 | -1.8% (inactive) | -80.2% (inactive) | 160 | -0.696 | 0.423 | 0.442 | -3.95% (inactive) | -0.41 (inactive) | -4.4e-05 (inactive) | 0.00462 (inactive) | inactive | 19.7% (inactive)
13 | COC(=O)c1cc(Br)c(=O)n(Cc2ccco2)c1 | 518 | -0.8% (inactive) | 34.7% (inactive) | 159 | -0.341 | 0.91 | -1.02 | 1.9e-07% (inactive) | -0.411 (inactive) | -3.2e-05 (inactive) | 0.00519 (inactive) | inactive | -6.69% (inactive)
14 | COC(=O)c1ccc(C2/C(=C(\O)c3cccc(OC)c3)C(=O)C(=O)N2CCCN2CCOCC2)cc1 (stereo unspecified) | 620 | -10.1% (inactive) | -57.4% (inactive) | 150 | 0.836 | -1.51 | -1.62 | 20.2% (inactive) | -0.507 (inactive) | -2e-05 (inactive) | 0.00584 (inactive) | inactive | 14.7% (inactive)
15 | Clc1ccc(-n2ncc3c(NCc4ccco4)ncnc32)cc1 | 582 | -17.4% (inactive) | 19.7% (inactive) | 154 | 0.502 | -0.386 | 0.00112 | 19.4% (inactive) | -0.339 (inactive) | -2.6e-05 (inactive) | 0.00727 (inactive) | inactive | 45.5% (inactive)
16 | COc1cc(Cn2ccnc2)c(OC)cc1Cn1ccnc1 | 588 | 0.1% (inactive) | -64% (inactive) | 154 | 0.988 | 1.55 | 0.136 | 1.63% (inactive) | -0.422 (inactive) | -0.000118 (inactive) | 0.0052 (inactive) | inactive | 10.7% (inactive)
17 | Cn1c(NCc2cccnc2)nc2c1c(=O)n(Cc1ccccc1F)c(=O)n2C | 696 | 3% (inactive) | -201% (inactive) | 167 | 0.699 | -0.869 | 1.16 | 11.9% (inactive) | -0.51 (inactive) | -6e-05 (inactive) | 0.00566 (inactive) | inactive | 18.1% (inactive)
18 | NC(=O)C1CCN(C2OC(=O)c3ccccc32)CC1 (stereo unspecified) | 399 | -1.7% (inactive) | -148% (inactive) | 160 | 0.349 | 0.288 | -0.804 | 5.65% (inactive) | -0.447 (inactive) | -8.4e-05 (inactive) | 0.0046 (inactive) | inactive | 33.2% (inactive)
19 | COC(=O)c1[nH]c(C)c(/C(O)=C2\C(=O)C(=O)N(CCN3CCOCC3)C2c2ccccc2OC)c1C (stereo unspecified) | 610 | -6% (inactive) | -13.3% (inactive) | 168 | -1.87 | 0.251 | -0.629 | -7.28% (inactive) | -0.491 (inactive) | -0.000142 (inactive) | 0.00635 (inactive) | inactive | 5.11% (inactive)
20 | CC(C)(C)c1cc(-c2ccco2)c(C#N)c(SCC#N)n1 | 685 | 6.9% (inactive) | -48.1% (inactive) | 116 | 0.036 | 0.336 | 0.596 | -9.53% (inactive) | -0.442 (inactive) | -7.2e-05 (inactive) | 0.0081 (inactive) | inactive | -12.6% (inactive)
21 | COc1cc(C(=O)Nc2ccc(O)cc2C(=O)O)ccc1OC(C)=O | 645 | 3.6% (inactive) | 31.5% (inactive) | 95.3 | -0.0173 | 0.715 | -0.436 | 5.35% (inactive) | -0.547 (inactive) | -6.2e-05 (inactive) | 0.00561 (inactive) | inactive | 13.9% (inactive)
22 | C=CCNc1nc(N2CCCCC2)c(C#N)c2c1CN(Cc1ccccc1)CC2 | 504 | -15.8% (inactive) | -82.3% (inactive) | 127 | 0.348 | -0.299 | -0.89 | -9.53% (inactive) | -0.473 (inactive) | -5.4e-05 (inactive) | 0.00373 (inactive) | inactive | 0.584% (inactive)
23 | CCN(CC)CCOC(=O)c1c(C)n(C)c2ccc(OC)cc12 | 669 | -3.7% (inactive) | -50.2% (inactive) | 150 | 0.791 | -1.04 | -1.03 | 4.37% (inactive) | -0.466 (inactive) | -0.000107 (inactive) | 0.00645 (inactive) | inactive | 32.6% (inactive)
24 | O=C(C1=C(O)C(=O)N(CCCN2CCOCC2)C1c1ccccn1)c1cc2ccccc2o1 (stereo unspecified) | 558 | -4.5% (inactive) | 55.2% (inactive) | 95.5 | 0.823 | 0.459 | -0.11 | 12.7% (inactive) | -0.441 (inactive) | -0.000374 (active) | 0.0054 (inactive) | inactive | 23.5% (inactive)
25 | CCCc1cc(NCCN2CCOCC2)n2c(nc3ccccc32)c1C#N | 472 | 0.5% (inactive) | -144% (inactive) | 105 | -1.9 | 2.65 | 0.164 | 1.98% (inactive) | -0.324 (inactive) | 7.2e-06 (inactive) | 0.00729 (inactive) | inactive | -18.9% (inactive)
26 | CSc1nc2[nH]c3c(c2c2nncn12)CC(C)(C)OC3 | 554 | -4.9% (inactive) | -169% (inactive) | 129 | 0.946 | 0.54 | -1.06 | 5.42% (inactive) | -0.511 (inactive) | -8.3e-05 (inactive) | 0.00422 (inactive) | inactive | -2.07% (inactive)
27 | COc1cccc(C2CC(c3ccccc3Cl)n3nc(N)nc3N2)c1 (stereo unspecified) | 399 | -1.4% (inactive) | -136% (inactive) | 131 | 0.0849 | 1.44 | -0.355 | 24.4% (inactive) | -0.464 (inactive) | -7.1e-05 (inactive) | 0.00588 (inactive) | inactive | 29.4% (inactive)
